≈ marks a conversion by molar mass, not a printed value. Calls of active or inactive are those of the source. No cut-off for these calls is given here.
Tests used:
[1] = Cytotoxicity against BALB/c mouse T cell after 24 hrs by trypan blue exclusion method; type: cell-based; conditions: T cells
Outline: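 BALB/c mouse T lymphocytes at 2 x 10^6/ml were exposed to 0.1, 1, 10 and 50 µg/ml compound for 24 h. Viability was scored by trypan blue exclusion. Results are means ± SEM of three experiments done in duplicate.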

Trypanosoma cruzi [2] = assay: Antitrypanosomal activity against Trypanosoma cruzi trypomastigotes infected in C3H/HeN mouse assessed as decrease in parasitemia at 1 mg/kg/day, ip treated from day 5 to 10 postinfection measured on day 16; type: functional, organism-based
Outline: (§1)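 Male C3H/HeN mice (6–8 weeks, groups of five) were infected ip with 5 x 10^3 bloodstream trypomastigotes, with parasitemia confirmed on day 5 by microhematocrit. Dosing was 1 mg/kg/day ip in 0.1 M PBS pH 7.2 on days 5–10; vehicle served as negative control. Tail blood (5 µl, lysed 1:5 in NH4Cl/Tris) was counted by Neubauer chamber every 2 days. Deaths were recorded daily. Three independent experiments were run.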

Leishmania mexicana = assay: Antileishmanial activity against Leishmania mexicana MNYC/BZ/62/M promastigotes after 120 hrs by [3H]thymidine uptake assay; type: functional, organism-based
Outline: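 Promastigotes were seeded at 1.5 x 10^6/ml in triplicate and exposed to 0.01 to 100 µg/ml compound for 72 or 120 h. [3H]thymidine was added for the last 16 h. Percent inhibition = 100 − (cpm treated/cpm untreated × 100). Amphotericin B (0.27–1.6 µM) was the positive control.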

[3] = Selectivity index, ratio of CC50 for mouse T cells to IC50 for Trypanosoma cruzi trypomastigotes; type: functional, T-cell
Outline: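 SI = 50% cytotoxic concentration on murine T lymphocytes (24 h, trypan blue exclusion) divided by IC50 against bloodstream trypomastigotes (24 h, Neubauer count of live parasites).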

Trypanosoma cruzi [4] = assay: Antitrypanosomal activity against Trypanosoma cruzi trypomastigotes infected in C3H/HeN mouse assessed as reduction in parasitemia at 1 mg/kg/day, ip treated from day 5 to 10 postinfection measured during acute phase of infection relative to control; type: functional; conditions: route intraperitoneal; outline: as §1
Trypanosoma cruzi [5] = assay: Antitrypanosomal activity against Trypanosoma cruzi trypomastigotes after 24 hrs by counting remaining live parasites in a Neubauer chamber
Trypanosoma cruzi [6] = assay: Antitrypanosomal activity against Trypanosoma cruzi trypomastigotes infected in C3H/HeN mouse assessed survival rate at 1 mg/kg/day, ip treated from day 5 to 10 postinfection measured on 100th day postinfection; type: functional; conditions: route intraperitoneal
Outline: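 Male inbred C3H/HeN mice, 6 to 8 weeks old, 27.2 ± 0.9 g, in groups of five, infected ip with 5 x 10^3 bloodstream trypomastigotes. Circulating parasites confirmed on day 5 by microhematocrit. Dosed ip daily, 1 mg/kg/day, on days 5 to 10 postinfection, in 0.1 M PBS pH 7.2; vehicle alone as negative control. Deaths recorded daily; three independent experiments.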

Trypanosoma cruzi [7] = assay: Antitrypanosomal activity against Trypanosoma cruzi epimastigotes after 72 hrs by [3H]thymidine uptake assay; type: functional, organism-based
Outline: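 Epimastigotes were seeded at 1.5 x 10^6/ml in triplicate with compound up to 100 µg/ml for 72 or 120 h, with [3H]thymidine pulsed for the final 16 h. Inhibition % = 100 − (cpm treated/cpm untreated × 100). Benznidazole (5 to 20 µM) was the positive control. Results are means ± SEM.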

SMILES | CC50 at 24 h [1] | inhibition (Trypanosoma cruzi [2]) | IC50 (Leishmania mexicana) | Selectivity Index [3] | fold change (FC) (Trypanosoma cruzi [4]) | IC50 (Trypanosoma cruzi [5]) | Activity (Trypanosoma cruzi [6]) | IC50 (Trypanosoma cruzi [7])
C=C1C(=O)O[C@@H]2[C@H]1CC[C@H](C)[C@]1(CCC(=O)O1)[C@@]2(C)O [PSILOSTACHYIN A] | 25.7 µg/mL (≈ 91.7 µM) | Active | 0.12 µg/mL (≈ 0.428 µM) | 33.8 | 1.5 | 0.76 µg/mL (≈ 2.71 µM) | 100% | 1.22 µg/mL (≈ 4.35 µM)
C=C1C(=O)O[C@@H]2C[C@H](C)[C@]3(O)CCC(=O)[C@@]3(C)C[C@H]12 [PERUVIN] | 35 µg/mL (≈ 132 µM) |  | 0.39 µg/mL (≈ 1.48 µM) | 0.7 |  | 52.8 µg/mL (≈ 200 µM) |  | 1.65 µg/mL (≈ 6.24 µM)

Reference: ChEMBL document CHEMBL1275436, “Trypanocidal and leishmanicidal activities of sesquiterpene lactones from Ambrosia tenuifolia Sprengel (Asteraceae)” (Antimicrob Agents Chemother, 2008)
